Source: ChEMBL document CHEMBL1123468, “Synthesis and antiviral activity of (E)-5-(2-bromovinyl)uracil and (E)-5-(2-bromovinyl)uridine” (1986)
Converted amounts (≈) assume the structure as drawn.

Key:
M21 = experiment: The compound was tested for its antiviral activity against HSV-1 (KOS) virus in M-21 (GM137) cell line,; assay type: functional; details: Homo sapiens
In short: (§1)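 Virus-induced cytopathogenicity in cell culture, scored microscopically. The value is the minimum concentration that cuts viral cytopathogenicity by 50%. Normal cell morphology was also checked microscopically at up to 400 μg/mL.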

HEp-2 = experiment: The compound was tested for its antiviral activity against HSV-1 (KOS) virus in HEp-2M cell line; assay type: functional; details: Homo sapiens; in short: as §1
[1] = The concentration required to reduce the cytopathogenicity of HSV-1 (KOS) in PRK cell culture absence concentrations of 6-aminothymine; assay type: functional; details: Oryctolagus cuniculus
[2] = The concentration required to reduce the cytopathogenicity of HSV-1 (KOS) in PRK cell culture by 50% in presence of 20 ug/mL concentrations of 6-aminothymine; assay type: functional; details: Oryctolagus cuniculus
In short: (§2)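 The cells were primary rabbit kidney (PRK) cultures infected with HSV-1 strain KOS, with 6-aminothymine co-present in the medium. The value is the minimum inhibitory concentration that reduces viral cytopathogenicity by 50%, using the previously described cytopathogenicity inhibition method.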

E6SM [3] = experiment: The concentration required to reduce the cytopathogenicity of HSV-1 (KOS) in E6SM cell culture by 50% in presence of 100 ug/mL dThd; assay type: functional; details: Homo sapiens
In short: (§3)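 E6SM cells infected with HSV-1 (KOS), with dThd added to the culture medium at the stated concentration. The value is the minimum concentration that reduces viral cytopathogenicity by 50%.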

E6SM [4] = experiment: The concentration required to reduce the cytopathogenicity of HSV-1 (KOS) in E6SM cell culture by 50% in presence of absence of concentrations of benzylacyclouridine; assay type: functional; details: Homo sapiens
E6SM [5] = experiment: The concentration required to reduce the cytopathogenicity of HSV-1 (KOS) in E6SM cell culture by 50% in presence of 20 ug/m concentrations of 6-aminothymine; assay type: functional; details: Homo sapiens
In short: (§4)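 E6SM cells infected with HSV-1 (KOS), with 6-aminothymine or benzylacyclouridine added to the medium at the stated concentration. The value is the minimum concentration that reduces viral cytopathogenicity by 50%.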

E6SM [6] = experiment: The compound was tested for its antiviral activity against HSV-2 (G) virus in E6SM cell culture; assay type: functional; details: Homo sapiens; in short: as §1
E6SM [7] = experiment: The concentration required to reduce the cytopathogenicity of HSV-1 (KOS) in E6SM cell culture by 50% in presence of absence of concentrations of 6-aminothymine; assay type: functional; details: Homo sapiens
HeLa [8] = experiment: The compound was tested for its antiviral activity against HSV-1 (KOS) virus in HeLa cell line; assay type: functional; details: Homo sapiens; in short: as §1
E6SM [9] = experiment: The compound was tested for its antiviral activity against HSV-2 (196) virus in E6SM cell culture; assay type: functional; details: Homo sapiens; in short: as §1
E6SM [10] = experiment: The compound was tested for its antiviral activity against TK-HSV-1 (B2006) virus in E6SM cell culture; assay type: functional; details: Homo sapiens; in short: as §1
E6SM [11] = experiment: The concentration required to reduce the cytopathogenicity of HSV-1 (KOS) in E6SM cell culture by 50% in presence of 4 ug/m concentrations of 6-aminothymine; assay type: functional; details: Homo sapiens
In short: (§5)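 E6SM cultures were infected with HSV-1 strain KOS. 6-Aminothymine or benzylacyclouridine was present in the medium together with the test compound. The value is the minimum concentration giving 50% reduction of viral cytopathogenicity, scored by the earlier-described cytopathogenicity inhibition procedure.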

E6SM [12] = experiment: The compound was tested for its antiviral activity against vesicular stomatitis virus in E6SM cell culture; assay type: functional; details: Homo sapiens; in short: as §1
E6SM [13] = experiment: The concentration required to reduce the cytopathogenicity of HSV-1 (KOS) in E6SM cell culture by 50% in presence of 50 ug/mL concentrations of benzylacyclouridine; assay type: functional; details: Homo sapiens; in short: as §5
Vero = experiment: The compound was tested for its antiviral activity against HSV-1 (KOS) virus in vero cell line; assay type: functional; details: Chlorocebus sabaeus; in short: as §1
E6SM [14] = experiment: The compound was tested for its antiviral activity against vaccinia virus in E6SM cell culture; assay type: functional; details: Homo sapiens; in short: as §1
E6SM [15] = experiment: The concentration required to reduce the cytopathogenicity of HSV-1 (KOS) in E6SM cell culture by 50% in presence of 100 ug/mL concentrations of 6-aminothymine; assay type: functional; details: Homo sapiens; in short: as §4
HeLa [16] = experiment: The concentration required to reduce the cytopathogenicity of HSV-1 (KOS) in HeLa cell culture by 50% in presence of 4 ug/m concentrations of 6-aminothymine; assay type: functional; details: Homo sapiens
HeLa [17] = experiment: The concentration required to reduce the cytopathogenicity of HSV-1 (KOS) in HeLa cell culture by 50% in presence of absence concentrations of 6-aminothymine; assay type: functional; details: Homo sapiens
E6SM [18] = experiment: The compound was tested for its antiviral activity against HSV-1 (F) virus in E6SM cell culture; assay type: functional; details: Homo sapiens; in short: as §1
Mo = experiment: The compound was tested for its antiviral activity against HSV-1 (KOS) virus in MO cell line; assay type: functional; details: Homo sapiens; in short: as §1
E6SM [19] = experiment: The compound was tested for its antiviral activity against HSV-1 (KOS) virus in E6SM cell culture; assay type: functional; details: Homo sapiens; in short: as §1
HeLa [20] = experiment: The concentration required to reduce the cytopathogenicity of HSV-1 (KOS) in HeLa cell culture by 50% in presence of 20 ug/m concentrations of 6-aminothymine; assay type: functional; details: Homo sapiens
E6SM [21] = experiment: The concentration required to reduce the cytopathogenicity of HSV-1 (KOS) in E6SM cell culture by 50% in presence of 30 ug/mL dThd; assay type: functional; details: Homo sapiens
In short: (§6)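 Thymidine (dThd) was added to the E6SM culture medium alongside the test compound, and cells were infected with HSV-1 strain KOS. The endpoint is the minimum inhibitory concentration that reduces viral cytopathogenicity by 50%. The cytopathogenicity inhibition procedure follows the earlier-described method.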

[22] = The concentration required to reduce the cytopathogenicity of HSV-1 (KOS) in PRK cell culture by 50% in presence of 100 ug/mL concentrations of 6-aminothymine; assay type: functional; details: Oryctolagus cuniculus; in short: as §2
E6SM [23] = experiment: The compound was tested for its antiviral activity against HSV-1 (McIntyre) virus in E6SM cell culture; assay type: functional; details: Homo sapiens; in short: as §1
E6SM [24] = experiment: The concentration required to reduce the cytopathogenicity of HSV-1 (KOS) in E6SM cell culture by 50% in presence of 1 ug/mL dThd; assay type: functional; details: Homo sapiens; in short: as §3
HeLa [25] = experiment: The concentration required to reduce the cytopathogenicity of HSV-1 (KOS) in HeLa cell culture by 50% in presence of 100 ug/m concentrations of 6-aminothymine; assay type: functional; details: Homo sapiens
E6SM [26] = experiment: The concentration required to reduce the cytopathogenicity of HSV-1 (KOS) in E6SM cell culture by 50% in presence of 10 ug/mL concentrations of benzylacyclouridine; assay type: functional; details: Homo sapiens; in short: as §4
E6SM [27] = experiment: The concentration required to reduce the cytopathogenicity of HSV-1 (KOS) in E6SM cell culture by 50% in absence of dThd; assay type: functional; details: Homo sapiens; in short: as §3
[28] = The concentration required to reduce the cytopathogenicity of HSV-1 (KOS) in PRK cell culture by 50% in presence of 40 ug/mL concentrations of 6-aminothymine; assay type: functional; details: Oryctolagus cuniculus; in short: as §2
E6SM [29] = experiment: The concentration required to reduce the cytopathogenicity of HSV-1 (KOS) in E6SM cell culture by 50% in presence of 10 ug/mL dThd; assay type: functional; details: Homo sapiens; in short: as §3
E6SM [30] = experiment: The concentration required to reduce the cytopathogenicity of HSV-1 (KOS) in E6SM cell culture by 50% in presence of 300 ug/mL dThd; assay type: functional; details: Homo sapiens; in short: as §6
BSC-1 = experiment: The compound was tested for its antiviral activity against HSV-1 (KOS) virus in BS-C-1A cell line; assay type: functional, Cercopithecidae; details: Chlorocebus aethiops; in short: as §1
E6SM [31] = experiment: The compound was tested for its antiviral activity against HSV-2 (Lyons) virus in E6SM cell culture; assay type: functional; details: Homo sapiens; in short: as §1
E6SM [32] = experiment: The compound was tested for its antiviral activity against HSV-1 (KOS) virus in E6SM cell line; assay type: functional; details: Homo sapiens; in short: as §1
PRK = experiment: The compound was tested for its antiviral activity against HSV-1 (KOS) virus in PRK cell line; assay type: functional; details: Oryctolagus cuniculus
In short: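 Primary rabbit kidney cells infected with HSV-1 (KOS). The value is the minimum concentration that cuts viral cytopathogenicity by 50%. Cytotoxicity was judged as microscopically detectable alteration of cell morphology at up to 400 μg/mL.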

E1 SM = experiment: The compound was tested for its antiviral activity against HSV-1 (KOS) virus in E1SM cell line; assay type: functional, Homo sapiens; in short: as §1
HSF (VGS) = experiment: The compound was tested for its antiviral activity against HSV-1 (KOS) virus in HSF (VGS) cell line; assay type: functional; details: Homo sapiens; in short: as §1
E6SM [33] = experiment: The concentration required to reduce the cytopathogenicity of HSV-1 (KOS) in E6SM cell culture by 50% in presence of 3 ug/mL dThd; assay type: functional; details: Homo sapiens; in short: as §3
BALB/3T3 = experiment: The compound was tested for its antiviral activity against HSV-1 (KOS) virus in BALB/3T3 cell line; details: Mus musculus
T-21 (LR) = experiment: The compound was tested for its antiviral activity against HSV-1 (KOS) virus in T-21 (LR) cell line; assay type: functional; details: Homo sapiens; in short: as §1

## O=c1[nH]c(=O)n([C@@H]2O[C@H](CO)[C@@H](O)[C@H]2O)cc1/C=C/Br
M21
  MIC50: 4 µg/mL (≈ 11.5 µM)
HEp-2
  MIC50: 150 µg/mL (≈ 430 µM)
[1]
  MIC50: 10 µg/mL (≈ 28.6 µM)
[2]
  MIC50: 10 µg/mL
E6SM [3]
  MIC50: > 400 µg/mL
E6SM [4]
  MIC50: 4 µg/mL
E6SM [5]
  MIC50: 3 µg/mL
E6SM [6]
  MIC50: > 400 µg/mL
E6SM [7]
  MIC50: 4 µg/mL
HeLa [8]
  MIC50: 0.4 µg/mL (≈ 1.15 µM)
E6SM [9]
  MIC50: > 400 µg/mL
E6SM [10]
  MIC50: > 200 µg/mL
E6SM [11]
  MIC50: 3 µg/mL
E6SM [12]
  MIC50: > 400 µg/mL
E6SM [13]
  MIC50: 10 µg/mL
Vero
  MIC50: > 400 µg/mL
E6SM [14]
  MIC50: > 400 µg/mL
E6SM [15]
  MIC50: 4 µg/mL
HeLa [16]
  MIC50: 0.4 µg/mL
HeLa [17]
  MIC50: 0.2 µg/mL
E6SM [18]
  MIC50: 7 µg/mL (≈ 20 µM)
Mo
  MIC50: > 400 µg/mL
E6SM [19]
  MIC50: 4 µg/mL (≈ 11.5 µM)
HeLa [20]
  MIC50: 0.4 µg/mL
E6SM [21]
  MIC50: > 400 µg/mL
[22]
  MIC50: 10 µg/mL
E6SM [23]
  MIC50: 2 µg/mL (≈ 5.73 µM)
E6SM [24]
  MIC50: 7 µg/mL
HeLa [25]
  MIC50: 1 µg/mL
E6SM [26]
  MIC50: 4 µg/mL
E6SM [27]
  MIC50: 7 µg/mL (≈ 20 µM)
[28]
  MIC50: 10 µg/mL
E6SM [29]
  MIC50: 70 µg/mL
E6SM [30]
  MIC50: > 400 µg/mL
BSC-1
  MIC50: > 400 µg/mL
E6SM [31]
  MIC50: > 400 µg/mL
E6SM [32]
  MIC50: 4 µg/mL (≈ 11.5 µM)
PRK
  MIC50: 7 µg/mL (≈ 20 µM)
E1 SM
  MIC50: 1 µg/mL (≈ 2.86 µM)
HSF (VGS)
  MIC50: 1 µg/mL (≈ 2.86 µM)
E6SM [33]
  MIC50: 4 µg/mL
BALB/3T3
  MIC50: > 400 µg/mL
T-21 (LR)
  MIC50: 10 µg/mL (≈ 28.6 µM)
